Test results from the M2OR odorant receptor database.
Residue numbers refer to the chain shown, from its start.

Experiments:
Conditions in all cases: stereoisomer not certain
OR6B3 (Homo sapiens) = biological target: T1, OR6B3 (Homo sapiens) (UniProt Q8NGW1)
T1 sequence (whole entry): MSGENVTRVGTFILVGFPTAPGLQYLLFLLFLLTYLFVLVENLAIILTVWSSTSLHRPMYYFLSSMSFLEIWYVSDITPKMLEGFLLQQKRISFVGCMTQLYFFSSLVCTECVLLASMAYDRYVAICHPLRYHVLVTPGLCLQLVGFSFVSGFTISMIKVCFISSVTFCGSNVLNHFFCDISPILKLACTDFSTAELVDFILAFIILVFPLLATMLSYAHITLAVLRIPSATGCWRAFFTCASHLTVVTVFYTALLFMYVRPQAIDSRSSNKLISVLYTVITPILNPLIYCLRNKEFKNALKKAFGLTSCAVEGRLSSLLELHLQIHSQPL
Summary of the method: (§1)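 Each receptor–molecule pair is labelled responsive or non-responsive (inactive) according to whether the original authors judged the measured signal statistically different from baseline. The data were taken from the main text and supplementary material of published papers and checked for typos and inconsistencies. Assay methods differed by source, with transient luciferase assays in mammalian cell lines being common.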

OR6C1 (Homo sapiens) = biological target: T2, OR6C1 (Homo sapiens) (UniProt Q96RD1)
T2 sequence (whole entry): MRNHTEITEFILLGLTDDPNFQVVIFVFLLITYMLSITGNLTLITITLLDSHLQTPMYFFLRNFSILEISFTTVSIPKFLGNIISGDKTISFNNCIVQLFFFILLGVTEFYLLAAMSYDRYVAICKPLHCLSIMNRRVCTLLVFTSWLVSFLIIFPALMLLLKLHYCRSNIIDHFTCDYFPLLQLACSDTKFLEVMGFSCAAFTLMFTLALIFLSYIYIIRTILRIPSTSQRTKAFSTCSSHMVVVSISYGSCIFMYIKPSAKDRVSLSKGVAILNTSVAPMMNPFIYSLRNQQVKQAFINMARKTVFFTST
Summary of the method: as §1

OR6C2 (Homo sapiens) = biological target: T3, OR6C2 (Homo sapiens) (UniProt Q9NZP2)
T3 sequence (whole entry): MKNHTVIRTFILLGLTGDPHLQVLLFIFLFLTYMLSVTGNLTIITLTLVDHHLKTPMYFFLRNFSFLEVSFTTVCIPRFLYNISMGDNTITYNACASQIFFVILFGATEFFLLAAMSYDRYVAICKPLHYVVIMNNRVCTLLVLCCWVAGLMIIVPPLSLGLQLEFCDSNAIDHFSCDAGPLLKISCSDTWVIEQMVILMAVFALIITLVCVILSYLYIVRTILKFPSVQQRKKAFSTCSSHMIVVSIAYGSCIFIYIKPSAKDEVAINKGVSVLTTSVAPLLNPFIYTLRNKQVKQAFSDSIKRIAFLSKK
Summary of the method: as §1

OR6C3 (Homo sapiens) = biological target: T4, OR6C3 (Homo sapiens) (UniProt Q9NZP0)
T4 sequence (whole entry): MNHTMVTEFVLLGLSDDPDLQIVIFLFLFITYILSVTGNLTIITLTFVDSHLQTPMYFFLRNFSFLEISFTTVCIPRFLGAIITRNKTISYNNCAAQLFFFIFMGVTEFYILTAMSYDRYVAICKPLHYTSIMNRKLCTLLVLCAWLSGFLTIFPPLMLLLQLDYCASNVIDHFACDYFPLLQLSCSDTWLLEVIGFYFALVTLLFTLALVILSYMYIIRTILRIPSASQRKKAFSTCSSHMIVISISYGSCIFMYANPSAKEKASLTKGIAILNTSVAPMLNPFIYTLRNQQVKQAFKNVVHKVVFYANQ
Summary of the method: as §1

OR6C4 (Homo sapiens) = biological target: T5, OR6C4 (Homo sapiens) (UniProt Q8NGE1)
T5 sequence (whole entry): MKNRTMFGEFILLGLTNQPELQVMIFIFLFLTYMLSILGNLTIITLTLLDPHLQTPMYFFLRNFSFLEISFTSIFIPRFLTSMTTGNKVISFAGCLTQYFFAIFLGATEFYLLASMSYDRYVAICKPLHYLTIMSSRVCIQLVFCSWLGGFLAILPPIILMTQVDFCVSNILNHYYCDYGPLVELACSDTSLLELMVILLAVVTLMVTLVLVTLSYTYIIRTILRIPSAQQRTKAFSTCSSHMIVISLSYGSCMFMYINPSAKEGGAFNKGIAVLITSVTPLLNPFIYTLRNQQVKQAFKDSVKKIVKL
Summary of the method: as §1

OR6C6 (Homo sapiens) = biological target: T6, OR6C6 (Homo sapiens) (UniProt A6NF89)
T6 sequence (whole entry): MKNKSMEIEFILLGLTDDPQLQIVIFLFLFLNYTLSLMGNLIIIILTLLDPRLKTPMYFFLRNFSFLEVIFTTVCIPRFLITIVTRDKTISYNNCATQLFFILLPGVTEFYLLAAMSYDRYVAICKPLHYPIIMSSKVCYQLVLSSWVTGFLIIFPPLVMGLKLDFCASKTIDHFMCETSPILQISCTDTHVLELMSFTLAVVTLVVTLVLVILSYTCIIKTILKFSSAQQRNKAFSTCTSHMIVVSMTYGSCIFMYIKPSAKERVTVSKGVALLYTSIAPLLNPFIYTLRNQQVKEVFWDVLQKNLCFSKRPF
Summary of the method: as §1

OR6C65 (Homo sapiens) = biological target: T7, OR6C65 (Homo sapiens) (UniProt A6NJZ3)
T7 sequence (whole entry): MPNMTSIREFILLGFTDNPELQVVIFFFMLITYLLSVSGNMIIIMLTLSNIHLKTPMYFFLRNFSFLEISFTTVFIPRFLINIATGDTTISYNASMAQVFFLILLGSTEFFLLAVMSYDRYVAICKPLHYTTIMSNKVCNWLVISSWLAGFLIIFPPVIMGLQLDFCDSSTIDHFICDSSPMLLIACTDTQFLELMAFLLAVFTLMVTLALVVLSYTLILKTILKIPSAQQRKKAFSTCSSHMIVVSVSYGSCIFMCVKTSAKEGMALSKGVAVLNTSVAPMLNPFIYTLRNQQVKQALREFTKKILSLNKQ
Summary of the method: as §1

OR6C68 (Homo sapiens) = biological target: T8, OR6C68 (Homo sapiens) (UniProt A6NDL8)
T8 sequence (whole entry): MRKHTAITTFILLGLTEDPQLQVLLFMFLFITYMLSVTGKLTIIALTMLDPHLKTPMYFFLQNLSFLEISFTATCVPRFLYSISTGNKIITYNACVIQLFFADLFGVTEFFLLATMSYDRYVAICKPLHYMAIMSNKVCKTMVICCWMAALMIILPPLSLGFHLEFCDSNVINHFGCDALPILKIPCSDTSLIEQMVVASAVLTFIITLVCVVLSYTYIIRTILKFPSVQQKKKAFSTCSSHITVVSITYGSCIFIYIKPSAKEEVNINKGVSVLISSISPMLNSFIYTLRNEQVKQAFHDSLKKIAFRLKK
Summary of the method: as §1

OR6C70 (Homo sapiens) = biological target: T9, OR6C70 (Homo sapiens) (UniProt A6NIJ9)
T9 sequence (whole entry): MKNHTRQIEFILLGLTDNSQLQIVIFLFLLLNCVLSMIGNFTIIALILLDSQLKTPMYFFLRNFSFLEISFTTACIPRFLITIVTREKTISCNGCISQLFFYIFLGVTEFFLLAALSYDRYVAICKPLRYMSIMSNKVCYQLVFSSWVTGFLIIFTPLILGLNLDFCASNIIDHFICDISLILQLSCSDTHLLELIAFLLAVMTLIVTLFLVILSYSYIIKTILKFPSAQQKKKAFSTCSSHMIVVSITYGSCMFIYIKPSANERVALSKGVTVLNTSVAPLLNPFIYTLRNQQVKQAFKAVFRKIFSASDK
Summary of the method: as §1

OR6C74 (Homo sapiens) = biological target: T10, OR6C74 (Homo sapiens) (UniProt A6NCV1)
T10 sequence (whole entry): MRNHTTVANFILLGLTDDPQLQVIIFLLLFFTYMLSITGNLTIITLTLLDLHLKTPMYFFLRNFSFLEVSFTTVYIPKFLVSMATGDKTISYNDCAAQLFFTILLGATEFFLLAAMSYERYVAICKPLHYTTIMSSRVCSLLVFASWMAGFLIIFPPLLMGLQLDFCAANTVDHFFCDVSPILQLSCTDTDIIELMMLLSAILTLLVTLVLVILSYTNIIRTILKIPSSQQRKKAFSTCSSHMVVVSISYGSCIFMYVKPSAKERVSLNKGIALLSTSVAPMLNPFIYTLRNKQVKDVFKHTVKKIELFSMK
Summary of the method: as §1

OR6C75 (Homo sapiens) = biological target: T11, OR6C75 (Homo sapiens) (UniProt A6NL08)
T11 sequence (whole entry): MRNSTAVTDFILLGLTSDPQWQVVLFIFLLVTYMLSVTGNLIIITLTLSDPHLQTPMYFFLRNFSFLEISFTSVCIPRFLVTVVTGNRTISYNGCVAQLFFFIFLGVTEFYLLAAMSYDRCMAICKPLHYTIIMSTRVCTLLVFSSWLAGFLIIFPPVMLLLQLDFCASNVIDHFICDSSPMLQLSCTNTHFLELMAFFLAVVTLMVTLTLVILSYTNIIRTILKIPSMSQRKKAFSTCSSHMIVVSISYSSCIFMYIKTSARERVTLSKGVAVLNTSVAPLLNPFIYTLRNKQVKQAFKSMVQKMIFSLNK
Summary of the method: as §1

OR6C76 (Homo sapiens) = biological target: T12, OR6C76 (Homo sapiens) (UniProt A6NM76)
T12 sequence (whole entry): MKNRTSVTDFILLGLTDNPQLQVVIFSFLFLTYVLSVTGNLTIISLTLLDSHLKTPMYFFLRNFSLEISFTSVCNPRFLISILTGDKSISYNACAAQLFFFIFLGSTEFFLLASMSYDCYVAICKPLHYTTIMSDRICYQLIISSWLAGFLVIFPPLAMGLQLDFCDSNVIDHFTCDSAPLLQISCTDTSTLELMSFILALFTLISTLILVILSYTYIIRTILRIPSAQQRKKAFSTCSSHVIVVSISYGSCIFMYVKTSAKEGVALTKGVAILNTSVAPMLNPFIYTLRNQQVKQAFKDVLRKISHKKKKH
Summary of the method: as §1

OR6F1 (Homo sapiens) = biological target: T13, OR6F1 (Homo sapiens) (UniProt Q8NGZ6)
T13 sequence (whole entry): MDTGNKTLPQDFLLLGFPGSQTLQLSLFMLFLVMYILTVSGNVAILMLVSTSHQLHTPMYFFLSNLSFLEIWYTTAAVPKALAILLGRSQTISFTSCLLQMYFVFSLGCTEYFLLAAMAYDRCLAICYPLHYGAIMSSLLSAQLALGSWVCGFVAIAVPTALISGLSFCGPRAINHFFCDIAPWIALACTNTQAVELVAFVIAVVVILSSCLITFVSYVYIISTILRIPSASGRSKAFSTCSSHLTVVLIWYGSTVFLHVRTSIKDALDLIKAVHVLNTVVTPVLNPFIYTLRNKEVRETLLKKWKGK
Summary of the method: as §1

OR6J1 (Homo sapiens) [1] = biological target: T14, OR6J1 (Homo sapiens) (UniProt Q8NGC5)
T14 sequence (whole entry): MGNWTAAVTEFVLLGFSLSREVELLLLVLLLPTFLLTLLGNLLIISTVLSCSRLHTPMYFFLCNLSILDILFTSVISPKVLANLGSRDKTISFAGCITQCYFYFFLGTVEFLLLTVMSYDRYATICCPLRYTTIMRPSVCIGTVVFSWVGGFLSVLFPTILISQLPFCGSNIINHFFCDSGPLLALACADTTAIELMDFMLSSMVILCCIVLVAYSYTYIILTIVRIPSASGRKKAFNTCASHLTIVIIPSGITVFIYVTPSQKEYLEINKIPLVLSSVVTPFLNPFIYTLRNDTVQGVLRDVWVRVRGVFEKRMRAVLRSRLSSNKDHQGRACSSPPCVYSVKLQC
Summary of the method: as §1

OR6K2 (Homo sapiens) = biological target: T15, OR6K2 (Homo sapiens) (UniProt Q8NGY2)
T15 sequence (whole entry): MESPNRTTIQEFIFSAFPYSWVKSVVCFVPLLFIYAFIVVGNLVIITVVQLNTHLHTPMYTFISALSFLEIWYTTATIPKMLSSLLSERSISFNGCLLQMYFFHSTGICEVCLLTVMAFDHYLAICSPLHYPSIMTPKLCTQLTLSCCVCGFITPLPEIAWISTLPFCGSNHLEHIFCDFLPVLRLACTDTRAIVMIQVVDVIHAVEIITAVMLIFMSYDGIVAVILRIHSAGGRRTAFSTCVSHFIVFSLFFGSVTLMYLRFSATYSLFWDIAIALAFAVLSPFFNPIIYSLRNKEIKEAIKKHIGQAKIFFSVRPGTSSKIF
Summary of the method: as §1

OR6B3 T48I R131C = tested on: T16, OR6B3 T48I R131C
T16 sequence (whole entry): T1 sequence (whole entry) with T48I, R131C
Summary of the method: as §1

OR6C1 C130Y H165D V246I = tested on: T17, OR6C1 C130Y H165D V246I
T17 sequence (whole entry): T2 sequence (whole entry) with C130Y, H165D, V246I
Summary of the method: as §1

OR6C4 = tested on: T18, OR6C4
T18 sequence (whole entry): T5 sequence (whole entry) with I37V
Summary of the method: as §1

OR6C6 M6I = tested on: T19, OR6C6 M6I
T19 sequence (whole entry): T6 sequence (whole entry) with M6I
Summary of the method: as §1

OR6J1 (Homo sapiens) [2] = biological target: T20, OR6J1 (Homo sapiens) (UniProt Q8NGC5); remark: listed apart in the source
T20 sequence (whole entry): T14 sequence (whole entry) with P250S
Summary of the method: as §1

Measured: odorant receptor agonist call;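 also: active if original authors judged signal statistically different from baseline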

CC(CO)CS (stereo unspecified)
not listed: OR6B3 T48I R131C | OR6C1 C130Y H165D V246I | OR6C4 | OR6C6 M6I | OR6J1 (Homo sapiens) [2]
inactive: all other assays above

CCC(S)C(C)CO (stereo unspecified)
not listed: OR6B3 T48I R131C | OR6C1 C130Y H165D V246I | OR6C4 | OR6C6 M6I | OR6J1 (Homo sapiens) [2]
inactive: all other assays above

CC1=C(O)C(=O)C(C)O1 (stereo unspecified)
not listed: OR6J1 (Homo sapiens) [1]
inactive: all other assays above

Cc1cnc(C)c(C)n1
not listed: OR6J1 (Homo sapiens) [1]
inactive: all other assays above

CC(=O)c1c(C)c([N+](=O)[O-])c(C(C)(C)C)c([N+](=O)[O-])c1C
not listed: OR6B3 T48I R131C | OR6C1 C130Y H165D V246I | OR6C4 | OR6C6 M6I | OR6J1 (Homo sapiens) [2]
inactive: all other assays above

CC1=C(O)C(=O)OC1C (stereo unspecified)
not listed: OR6J1 (Homo sapiens) [1]
inactive: all other assays above

CCCC(S)CCOC(C)=O (stereo unspecified)
not listed: OR6J1 (Homo sapiens) [1]
inactive: all other assays above
